Measured values from different studies.
Compare with care: the assays were run in different laboratories.
Observed: cell growth or viability

SMILES	cell line	technique	tested at	time	viability [%]
O=C(C=Cc1ccccc1)Nc1ccc(Oc2nnc(-c3ccc(Cl)cc3)c3ccccc23)cc1	HepG2	MTT	0.625 µM	24 h	78.5
CC(C)(C)c1cnc(CSc2cnc(NC(=O)C3CCN(CCCCCSc4cccc5c4CN(C4CCC(=O)NC4=O)C5=O)CC3)s2)o1 (stereo not shown)	HH	CCK-8	10 nM	–	93.5
CC(=O)c1nn(-c2ccc(C)cc2)/c(=N/N=C(\C)c2ccc(NC(=O)c3ccccc3)cc2)s1	HepG2	MTT	10 µM	–	6.81
CC(=NNC(=O)COc1ccc2c(C)c(Cc3ccccc3)c(=O)oc2c1C)c1ccc(Br)cc1	HepG2	MTT	1.6 µg/mL	–	54.8
CC(=NNC(=O)c1ccccc1Br)c1ccc(Nc2nnc(-c3ccc(Cl)cc3)c3ccccc23)cc1	HepG2	MTT	0.312 µM	24 h	85.4
CC(C)(C)c1cnc(CSc2cnc(NC(=O)C3CCN(CCCCCCCCSc4cccc5c4C(=O)N(C4CCC(=O)NC4=O)C5=O)CC3)s2)o1 (stereo not shown)	HH	CCK-8	0.5 µM	–	0
CC(=O)Nc1ccc(/C(C)=N/N=c2\sc(C(C)=O)nn2-c2ccc(C)cc2)cc1	HepG2	MTT	0.312 µM	–	100
CC(=NNC(=O)c1ccccc1Cl)c1ccc(Nc2nnc(-c3ccc(Cl)cc3)c3ccccc23)cc1	HepG2	MTT	2.5 µM	24 h	4.78
CC(C)(C)c1cnc(CSc2cnc(NC(=O)C3CCN(CCCCSc4cccc5c4C(=O)N(C4CCC(=O)NC4=O)C5=O)CC3)s2)o1 (stereo not shown)	HH	CCK-8	1 nM	–	100
CC(=O)c1nn(-c2ccccc2Cl)/c(=N/N=C(\C)c2ccc(NC(=O)c3ccccc3)cc2)s1	HepG2	MTT	5 µM	–	6.09
